Test results: ChEMBL document CHEMBL4229565 (J Med Chem, 2018)

Tests used:
[1] = Inhibition of Trypanosoma brucei NMT using [3H]-myristoyl-coA/biotinylated CAP5.5 as substrate after 50 mins by scintillation proximity assay
Method in brief: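 TbNMT scintillation proximity assay at 22–23 °C, with test compound dilutions added in DMSO. Reaction: 30 mM Tris pH 7.4, 0.5 mM EDTA, 0.5 mM EGTA, 1.25 mM DTT, 0.1% Triton X-100, 0.125 μM [3H]myristoyl-coA, 0.5 μM biotinylated CAP5.5 peptide, 5 nM enzyme. Enzyme added first, then substrate mix to start; stopped after 50 min with phosphoric acid pH 4.0/MgCl2/SPA beads; scintillation counting.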

[2] = target: T1, Glycylpeptide N-tetradecanoyltransferase 1 (Homo sapiens, UniProt P30419); assay: Inhibition of human NMT1 using [3H]-myristoyl-coA/biotinylated CAP5.5 as substrate after 15 mins by scintillation proximity assay
T1 sequence (P30419 whole entry): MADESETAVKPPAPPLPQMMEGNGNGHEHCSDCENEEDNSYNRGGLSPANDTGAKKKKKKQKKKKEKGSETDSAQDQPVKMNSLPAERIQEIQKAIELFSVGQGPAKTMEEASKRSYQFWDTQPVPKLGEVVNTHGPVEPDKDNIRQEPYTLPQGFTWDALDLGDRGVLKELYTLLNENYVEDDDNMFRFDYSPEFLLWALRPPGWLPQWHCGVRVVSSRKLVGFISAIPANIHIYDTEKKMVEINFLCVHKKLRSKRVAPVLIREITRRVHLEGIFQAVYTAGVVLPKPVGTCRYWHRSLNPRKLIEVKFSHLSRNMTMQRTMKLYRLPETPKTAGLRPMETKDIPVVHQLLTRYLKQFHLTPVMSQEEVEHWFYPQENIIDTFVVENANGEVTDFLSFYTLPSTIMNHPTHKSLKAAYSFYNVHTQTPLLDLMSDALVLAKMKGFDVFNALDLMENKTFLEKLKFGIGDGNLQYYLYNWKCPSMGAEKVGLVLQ

[3] = tested on: Trypanosoma brucei brucei; assay: Antitrypanosomal activity against bloodstream form of Trypanosoma brucei brucei s427 after 69 hrs by resazurin-based […] analysis; type: functional, organism-based; details: s427, 69 h
Method in brief: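 Bloodstream T. b. brucei s427 was grown in modified HMI9 (56 μM 1-thioglycerol in place of 2-mercaptoethanol) and counted by hemocytometer. Cells (10^4/ml) were added to compound in DMSO and incubated 69 h at 37 °C, 5% CO2. Resazurin (50 μM final) was then added for 4 h more. Fluorescence read at ex 528/em 590 nm.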

[4] = tested on: human NMT1 versus Trypanosoma brucei NMT; assay: Selectivity ratio of IC50 for human NMT1 to IC50 for Trypanosoma brucei NMT; type: toxicity; details: read-out: Ratio IC50
Method in brief: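 Both enzymes assayed by SPA in the same buffer: 0.125 μM [3H]myristoyl-coA, 0.5 μM biotinylated CAP5.5 peptide, 5 nM NMT, 22–23 °C. Reactions stopped at 15 min for HsNMT1 and 50 min for TbNMT. The ratio is HsNMT IC50 divided by TbNMT IC50.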

[5] = Intrinsic clearance in CD1 mouse liver microsomes at 1 uM measured up to 30 mins by UPLC-MS/MS method; type: ADME, microsome; details: 0.5 h
[6] = target: Voltage-gated inwardly rectifying potassium channel KCNH2 (Homo sapiens, UniProt Q12809); assay: Inhibition of human ERG by patch clamp assay
Sequence of Voltage-gated inwardly rectifying potassium channel KCNH2 (Q12809 whole entry): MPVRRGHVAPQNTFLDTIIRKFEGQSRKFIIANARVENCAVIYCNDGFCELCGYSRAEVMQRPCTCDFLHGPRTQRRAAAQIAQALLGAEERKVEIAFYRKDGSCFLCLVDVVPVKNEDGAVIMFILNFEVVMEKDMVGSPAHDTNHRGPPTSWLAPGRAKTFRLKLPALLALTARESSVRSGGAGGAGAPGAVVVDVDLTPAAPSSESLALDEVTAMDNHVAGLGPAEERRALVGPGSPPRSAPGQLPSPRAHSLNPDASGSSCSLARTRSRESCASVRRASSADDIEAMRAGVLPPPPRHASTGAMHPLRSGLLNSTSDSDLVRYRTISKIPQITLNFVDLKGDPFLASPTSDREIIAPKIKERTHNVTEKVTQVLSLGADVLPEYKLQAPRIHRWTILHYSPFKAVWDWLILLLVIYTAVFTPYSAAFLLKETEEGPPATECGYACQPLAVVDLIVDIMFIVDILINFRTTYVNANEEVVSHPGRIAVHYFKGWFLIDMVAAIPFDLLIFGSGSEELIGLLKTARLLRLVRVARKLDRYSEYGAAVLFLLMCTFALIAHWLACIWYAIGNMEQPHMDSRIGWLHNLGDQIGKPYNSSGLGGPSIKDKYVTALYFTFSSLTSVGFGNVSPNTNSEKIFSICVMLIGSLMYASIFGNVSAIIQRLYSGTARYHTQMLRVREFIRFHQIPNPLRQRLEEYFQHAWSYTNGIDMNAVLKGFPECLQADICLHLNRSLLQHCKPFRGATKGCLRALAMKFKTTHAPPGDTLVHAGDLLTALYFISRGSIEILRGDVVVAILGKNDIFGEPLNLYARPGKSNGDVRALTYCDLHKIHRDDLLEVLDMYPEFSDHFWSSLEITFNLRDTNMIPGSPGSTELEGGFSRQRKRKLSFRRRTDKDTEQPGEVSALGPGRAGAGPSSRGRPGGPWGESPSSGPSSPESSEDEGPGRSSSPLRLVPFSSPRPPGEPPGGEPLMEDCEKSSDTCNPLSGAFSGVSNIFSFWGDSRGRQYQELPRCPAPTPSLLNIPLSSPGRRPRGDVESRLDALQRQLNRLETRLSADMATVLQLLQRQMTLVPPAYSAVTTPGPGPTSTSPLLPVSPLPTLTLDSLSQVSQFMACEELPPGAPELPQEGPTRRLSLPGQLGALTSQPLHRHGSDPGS

[7] = tested on: human NMT; assay: Therapeutic index, ratio of IC50 for human NMT to EC50 for bloodstream form of Trypanosoma brucei brucei s427; type: toxicity; details: read-out: Ratio IC50/EC50

| IC50 [2] | EC50 [3] | CLH [5] | SMILES | IC50 [1] | selectivity ratio [4] | IC50 [6] | selectivity ratio [7] |
| --- | --- | --- | --- | --- | --- | --- | --- |
| > 100000 nM | > 50000 nM | – | CCC(CC)c1ccc2ncccc2c1NS(=O)(=O)c1ccc(Br)cc1 | 5700 nM | > 17 | – | – |
| > 100000 nM | > 50000 nM | 23 mL/min/g | O=S(=O)(Nc1c(Cc2ccccc2)ccc2ncccc12)c1ccc(Br)cc1 | 6200 nM | > 16 | – | – |
| – | – | – | COC(=O)c1cccc(NS(=O)(=O)c2ccc(Br)cc2)c1 | > 100000 nM | – | – | – |
| – | 250 nM | 8.9 mL/min/g | CC(C)Cc1ccc2ncccc2c1NS(=O)(=O)c1ccc(CCCCN2CCN3CCC[C@@H]3C2)cc1 | 12 nM | – | – | – |
| – | 18 nM | 3.7 mL/min/g | CC(C)Cc1ccc2ncccc2c1NS(=O)(=O)c1ccc(CCCN2CCCN(C)CC2)cc1 | < 5 nM | – | – | – |
| – | 84 nM | 2.3 mL/min/g | CC(C)Cc1ccc2ncccc2c1NS(=O)(=O)c1ccc(CCCN2CCN(C)CC2)cc1 | 7 nM | – | – | – |
| – | 33 nM | – | CC(C)Cc1ccc2ncccc2c1NS(=O)(=O)c1ccc(CCCOC[C@@H]2CN(C)CCO2)cc1 | < 5 nM | – | – | – |
| – | 39 nM | – | CC(C)Cc1ccc2ncccc2c1NS(=O)(=O)c1ccc(CCCOC[C@@H]2CNCCO2)cc1 | < 5 nM | – | – | – |
| – | 16 nM | – | CC(C)Cc1ccc2nn(C)cc2c1NS(=O)(=O)c1ccc(CCCN2CCCN(C)CC2)cc1 | 5 nM | – | – | – |
| – | 31 nM | 3.7 mL/min/g | CC(C)Cc1ccc2nn(C)cc2c1NS(=O)(=O)c1ccc(CCCOC[C@@H]2CCCN2C)cc1 | < 5 nM | – | 3000 nM | – |
| – | 18000 nM | > 50 mL/min/g | O=S(=O)(Nc1c(N2CCCCCC2)ccc2ncccc12)c1ccc(Br)cc1 | 690 nM | – | – | – |
| – | 9 nM | 2.6 mL/min/g | CC(C)Cc1ccc2ncccc2c1NS(=O)(=O)c1ccc(CCCC2CCN(C)CC2)cc1 | < 5 nM | – | – | – |
| – | 140 nM | 3.7 mL/min/g | CC(C)Cc1ccc2nn(C)cc2c1NS(=O)(=O)c1ccc(CCCCN2CCN3CCC[C@@H]3C2)cc1 | 14 nM | – | – | – |
| > 100000 nM | > 50000 nM | – | O=S(=O)(Nc1cccc2ncccc12)c1ccc(Br)cc1 | 87000 to 90000 nM | > 1.1 | – | – |
| > 100000 nM | 24000 nM | 33 mL/min/g | Cn1cc2c(NS(=O)(=O)c3ccc(Br)cc3)c(N3CCCC3)ccc2n1 | 27000 nM | > 3.7 | – | > 4.1 |
| > 100000 nM | > 50000 nM | > 50 mL/min/g | CC(C)Cc1ccc2ncccc2c1NS(=O)(=O)c1ccc(Br)cc1 | 1700 nM | > 59 | – | – |
| 1200 nM | 76 nM | – | CN1CCC(CCCCc2ccc(S(=O)(=O)Nc3c(N4CCCC4)ccc4ncccc34)cc2)CC1 | 11 nM | 110 | – | 16 |
| – | – | – | O=S(=O)(Nc1cc(-c2cccnc2)ccc1N1CCCC1)c1ccc(Br)cc1 | 39000 nM | – | – | – |
| > 100000 nM | 15000 nM | – | COC(=O)c1ccc(N2CCCC2)c(NS(=O)(=O)c2ccc(OC)cc2)c1 | 700 nM | > 100 | – | > 6.7 |
| > 100000 nM | > 50000 nM | – | Cn1cc2c(NS(=O)(=O)c3ccc(Br)cc3)c(C3CCCC3)ccc2n1 | 26000 nM | > 3.8 | – | – |
| – | 350 nM | – | CC(C)Cc1ccc2ncccc2c1NS(=O)(=O)c1ccc(CCCCN2C[C@@H](C)N[C@@H](C)C2)cc1 | 16 nM | – | – | – |
| > 100000 nM | > 50000 nM | – | Cn1cc2c(NS(=O)(=O)c3ccc(Br)cc3)c(CC3CCCCC3)ccc2n1 | 1700 nM | > 59 | – | – |
| – | 20 nM | – | CC(C)Cc1ccc2nn(C)cc2c1NS(=O)(=O)c1ccc(CCCOC[C@H]2CCCN2C)cc1 | < 5 nM | – | – | – |
| 41000 nM | 11000 nM | 27 mL/min/g | O=S(=O)(Nc1c(N2CCCC2)ccc2ncccc12)c1ccc(Br)cc1 | 7500 nM | 5.5 | – | 3.7 |

| IC50 [2] | EC50 [3] | CLH [5] | SMILES | IC50 [1] | selectivity ratio [4] | IC50 [6] | selectivity ratio [7] |
| --- | --- | --- | --- | --- | --- | --- | --- |
| – | 76 nM | – | CC(C)Cc1ccc2nn(C)cc2c1NS(=O)(=O)c1ccc(CCCOC[C@@H]2COCCN2C)cc1 | 9 nM | – | – | – |
| > 100000 nM | 21000 nM | – | COC(=O)c1ccc(N2CCCC2)c(NS(=O)(=O)c2ccc(Br)cc2)c1 | 800 nM | > 100 | – | > 4.8 |
| – | 19 nM | 6.2 mL/min/g | CC(C)Cc1ccc2ncccc2c1NS(=O)(=O)c1ccc(CCCCC2CCN(C)CC2)cc1 | < 5 nM | – | – | – |
| > 100000 nM | – | 3.6 mL/min/g | Cc1ccc2ncccc2c1NS(=O)(=O)c1ccc(Br)cc1 | 33000 nM | > 3 | – | – |
| – | – | – | O=S(=O)(Nc1ccc2scnc2c1)c1ccc(Br)cc1 | 24000 nM | – | – | – |
| – | 35 nM | 4 mL/min/g | CC(C)Cc1ccc2nn(C)cc2c1NS(=O)(=O)c1ccc(CCCCN2CCCN(C)CC2)cc1 | < 5 nM | – | – | – |
| – | 39 nM | – | CC(C)Cc1ccc2ncccc2c1NS(=O)(=O)c1ccc(CCCO[C@@H]2CCCN(C)C2)cc1 | < 5 nM | – | – | – |
| > 100000 nM | 32000 nM | – | Cn1cc2c(NS(=O)(=O)c3ccc(Br)cc3)c(C3CCCCC3)ccc2n1 | 17000 nM | > 5.9 | – | > 3.1 |
| – | 21 nM | 1.5 mL/min/g | CC(C)Cc1ccc2ncccc2c1NS(=O)(=O)c1ccc(CCCCC2CCNCC2)cc1 | < 5 nM | – | – | – |
| – | 26 nM | 24 mL/min/g | CC(C)Cc1ccc2nn(C)cc2c1NS(=O)(=O)c1ccc(CCCOC[C@@H]2CN(C)CCO2)cc1 | < 5 nM | – | – | – |
| – | 9 nM | 2.3 mL/min/g | CC(C)Cc1ccc2ncccc2c1NS(=O)(=O)c1ccc(CCCO[C@H]2C[C@H]3CC[C@@H](C2)N3C)cc1 | < 5 nM | – | – | – |
| > 100000 nM | 12000 nM | – | COC(=O)c1ccc(N2CCCCCC2)c(NS(=O)(=O)c2ccc(OC)cc2)c1 | 1000 nM | > 100 | – | 8.3 |
| > 100000 nM | > 50000 nM | – | CC(C)Cc1ccc2nn(C)cc2c1NS(=O)(=O)c1ccc(Br)cc1 | 1100 nM | > 91 | – | – |
| – | – | – | COc1ccc(S(=O)(=O)Nc2cc(C(=O)O)ccc2N2CCCCCC2)cc1 | > 100000 nM | – | – | – |
| – | > 50000 nM | > 50 mL/min/g | O=S(=O)(Nc1c(C2CCCC2)ccc2ncccc12)c1ccc(Br)cc1 | 3200 nM | – | – | – |
| – | – | – | O=C1OCc2c1ccc(N1CCCC1)c2NS(=O)(=O)c1ccc(Br)cc1 | > 100000 nM | – | – | – |
| > 100000 nM | 23000 nM | 33 mL/min/g | O=S(=O)(Nc1c(CC2CCCCC2)ccc2ncccc12)c1ccc(Br)cc1 | 1400 nM | > 71 | – | > 4.3 |
| > 100000 nM | 39000 nM | 38 mL/min/g | O=S(=O)(Nc1c(C2CCCCC2)ccc2ncccc12)c1ccc(Br)cc1 | 63000 nM | > 1.6 | – | > 2.6 |
| – | 180 nM | 1.3 mL/min/g | CC(C)Cc1ccc2ncccc2c1NS(=O)(=O)c1ccc(CCCCN2CCNCC2)cc1 | 10 nM | – | – | – |
| > 100000 nM | 50000 nM | – | O=S(=O)(Nc1c(-c2ccccc2)ccc2ncccc12)c1ccc(Br)cc1 | > 100000 nM | – | – | – |
| – | 5 nM | 1.2 mL/min/g | CC(C)Cc1ccc2nn(C)cc2c1NS(=O)(=O)c1ccc(CCCC2CCN(C)CC2)cc1 | < 5 nM | – | – | – |
| – | – | – | COC(=O)c1ccc(N2CCCCC2)c(NS(=O)(=O)c2ccc(Br)cc2)c1 | > 100000 nM | – | – | – |
| > 100000 nM | > 50000 nM | 6.3 mL/min/g | Cn1cc2c(NS(=O)(=O)c3ccc(Br)cc3)cccc2n1 | 27000 nM | > 3.7 | – | – |
| – | 9 nM | 22 mL/min/g | CC(C)Cc1ccc2nn(C)cc2c1NS(=O)(=O)c1ccc(CCCOC[C@H]2CN(C)CCO2)cc1 | < 5 nM | – | – | – |
